Six molecules from ChEMBL document CHEMBL1147405, “New bicyclam-GalCer analogue conjugates: synthesis and in vitro anti-HIV activity” (Bioorg Med Chem Lett, 2004) can be followed below.

Each structure is given as a SMILES string. Some results are limits rather than exact numbers.

Data set [1] relates to CEM-SS. In words: Effective concentration of compound against HIV-1 LAI strain in CEM-SS cells. Format: functional, cell-based. The conditions noted are these: Homo sapiens. The method, boiled down:
(§1)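 CEM-SS cells infected with HIV-1 LAI. Virus replication followed by reverse transcriptase activity measurement. EC50 is the concentration inhibiting 50% of virus replication. Relative potency is the ratio to AMD3100.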

A short description of data set [2]: (§2) Concentration of compound causing 50% death of uninfected cells. It counts as cell-based. The conditions noted are these: human, CEM-SS cells (uninfected). The method, boiled down:
(§3)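 Uninfected cells of each line (CEM-SS, MT4 or PBMC) exposed to compound; CC50 taken as the concentration causing 50% death of uninfected cells.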

In data set [3] the test system is CEM-SS. In words: Potency of compound against HIV-1 LAI strain in CEM-SS cells relative to AMD3100. Format: functional, Homo sapiens. The procedure, abridged: as §1
The subject of data set [4] is GHOST CXCR4. Kind of data set: Inhibitory concentration of compound against HIV-1 LAI strain in GHOST CXCR4 cell line. Format: functional, cell-based. The conditions noted are these: Homo sapiens. The method, boiled down: (§4)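 GHOST osteosarcoma cells express CD4, CXCR4 or CCR5 plus an HIV-2 LTR-GFP reporter, grown in Dulbecco medium with 10% FCS. Seeded at 2.5 10⁵ per well; 24 h later pretreated with compound for 1 h at 37 °C. Infected with HIV-1 Lai (CXCR4) or Bal (CCR5), 2 h adsorption, washed, cultured 48 h with drug. GFP+ cells counted by flow cytometry; IC50 from median-effect plot.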

Data set [5] deals with GHOST CXCR4. Kind of data set: Potency of compound against HIV-1 LAI strain in GHOST CXCR4 cell line relative to AMD3100. It counts as functional, Homo sapiens. The method, boiled down:
as §4

Data set [6] concerns MT4. In words: Potency of compound against HIV-1 IIIB strain in MT-4 cells relative to AMD3100. It counts as functional, Homo sapiens. The procedure, abridged:
(§5)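 MT4 cells infected with HIV-1 IIIB. Virus-induced cytopathogenic effect scored. EC50 is the concentration protecting 50% of infected cells against cytopathogenicity. Relative potency is expressed against AMD3100.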

The subject of data set [7] is MT4. Kind of data set: Effective concentration of compound against HIV-1 IIIB strain in MT-4 cells. It counts as functional, cell-based. The conditions noted are these: Homo sapiens. The method, boiled down: as §5
Data set [8] is described as follows: as §2. Format: ADME, cell-based. The conditions noted are these: human. The procedure, abridged: as §3
For data set [9], the system named is PBMC. In words: Effective concentration of compound against HIV-1 89.6 strain in PBMC cells. The conditions noted are these: Homo sapiens. It counts as functional, cell-based. The method, boiled down:
(§6)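 PBMC infected with dual-tropic HIV-1 89.6. Virus growth measured by reverse transcriptase activity. EC50 is the concentration protecting 50% of infected cells. Relative potency is expressed against AMD3100.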

Data set [10] concerns PBMC. In words: Potency of compound against HIV-1 89.6 strain in PBMC cells relative to AMD3100. Format: functional, Homo sapiens. The method, boiled down: as §6
The test system of data set [11] is GHOST CCR5. In words: Inhibitory concentration of compound against HIV-1 Ba1 strain in GHOST CCR5 cell line. Format: functional, cell-based. The conditions noted are these: Homo sapiens. The method, boiled down: as §4

For `CCOC(=O)CCCCN1CCCN(Cc2ccc(CN3CCCNCCNCCCNCC3)cc2)CCNCCCNCC1`, the figures for the EC50 in [1], in data set [7] and in [9] were 910 nM, 690 nM and 25 nM, respectively. The CC50 in [2], in [8] (MT4 cells (uninfected)) and in [8] (PBMC (uninfected)) was greater than 100000 nM throughout. The Relative potency in [3] was roughly 7; in data set [5], roughly 7; in data set [6] it was roughly 10; in data set [10], roughly 7. Moreover, the IC50 is 7.1 nM in [4] and greater than 50000 nM in [11].
As for `Cc1cn([C@H]2C[C@H](N=[N+]=[N-])[C@@H](CO)O2)c(=O)[nH]c1=O` [ZIDOVUDINE], the values for the EC50 in data set [1], in [7] and in [9] were 6.3 nM, 9.9 nM and 24 nM, respectively.
As to `c1cc(CN2CCCNCCNCCCNCC2)ccc1CN1CCCNCCNCCCNCC1` [PLERIXAFOR], the EC50 in [1] was found to be 127 nM; in [7], 65 nM; in data set [9], 3.8 nM. In addition, the CC50 in [2], in data set [8] (MT4 cells (uninfected)) and in data set [8] (PBMC (uninfected)) was greater than 10000 nM in each case. Besides, the 50% inhibitory concentration (IC50) is 0.95 nM in data set [4] and greater than 5000 nM in [11].
Take `CCCCCCCCCCCCCC(=O)N[C@@H](CO[C@@H]1O[C@@H](CO)[C@H](O)[C@H](O)[C@@H]1O)C(=O)O`: the values for the EC50 in data set [1] and in data set [7] were 10000 nM and greater than 100000 nM, respectively. Besides, the cytotoxic concentration (CC50) in data set [2] and in data set [8] (MT4 cells (uninfected)) was greater than 100000 nM in each case.
Turning to `CCCCCCCCCCCCCC(=O)N[C@@H](CCCCNC(=O)CCCCN1CCCNCCN(Cc2ccc(CN3CCCNCCNCCCNCC3)cc2)CCCNCC1)C(=O)N[C@@H](CO[C@@H]1O[C@@H](CO)[C@H](O)[C@H](O)[C@@H]1O)C(=O)O`, the values for the EC50 in [1], in [7] and in data set [9] were 6000 nM, 2900 nM and 250 nM, respectively. Further, the CC50 in [2] was greater than 100000 nM; in [8] (MT4 cells (uninfected)), greater than 100000 nM; in data set [8] (PBMC (uninfected)) it was greater than 10000 nM. Besides, the Relative potency in [3] is recorded as roughly 50; in [5] it was roughly 20; in data set [6], roughly 45; in [10], roughly 65. Moreover, the IC50 in data set [4] is 21 nM; in data set [11], greater than 10000 nM.
Take `CCCCCCCCCCCCCC(=O)N[C@@H](CCCCNC(=O)CCCCN1CCCN(Cc2ccc(CN3CCCNCCNCCCNCC3)cc2)CCNCCCNCC1)C(=O)N[C@@H](CO[C@@H]1O[C@@H](CO)[C@H](O)[C@H](O)[C@@H]1O)C(=O)O`: the EC50 was found to be 5200 nM in data set [1], 2800 nM in [7] and 470 nM in data set [9]. The CC50 was greater than 50000 nM in data set [2], greater than 50000 nM in data set [8] (MT4 cells (uninfected)) and greater than 28000 nM in [8] (PBMC (uninfected)). Also, the Relative potency in data set [3] is listed as roughly 40; in data set [5], roughly 90; in data set [6] it was roughly 45; in data set [10] it was roughly 125. Also, the IC50 in data set [4] was 86 nM; in [11] it was greater than 50000 nM.

For orientation: EC50 means the midpoint of the concentration-response curve. Higher therefore signals lower potency in that assay. The CC50 is the concentration giving 50% cytotoxicity. Read a high CC50 as better tolerance by the cells. What is called IC50 is the concentration that gives 50% inhibition.
